Published values from different studies.
Compare with care: the assays were run in different laboratories.
Target: Casein kinase II subunit alpha (CSNK2A1, Homo sapiens, UniProt P68400)

| Compound | test | conditions | remaining binding |
| --- | --- | --- | --- |
| CCN1CCN(Cc2ccc(C(=O)Nc3ccc(C)c(Oc4ccc5c(c4)CC(=O)N5)c3)cc2C(F)(F)F)CC1 | binding, competition with immobilised ligand | 1 µM | 100% |
| CSc1cccnc1N1CCN(Cc2nc3ccccc3[nH]2)CC1 | cell-free assay, competition with immobilised ligand | 1 µM | 81% |
| c1cnn2ncc(-c3ccnc(N4CCC45COC5)n3)c2c1 | binding | 1 µM | 40% |
| CNC(=O)[C@@H]1CC[C@@H](n2c(-c3ccc4cnccc4c3)nc3ccc(C(=O)NCc4cccc(C(N)=O)c4)cc32)C1 | binding, competition with immobilised ligand | 1 µM | 94% |
| O=S(=O)(NC1CCC(c2cc(F)ccc2F)(S(=O)(=O)c2ccc(Cl)cc2)CC1)C(F)(F)F (centres unmarked) | cell-free assay, competition with immobilised ligand | 1 µM | 85% |
| O=C(NCC1CCOCC1)c1n[nH]cc1NC(=O)c1c(F)cccc1F | binding, competition with immobilised ligand | 1 µM | 59% |
| CN(CCCC(F)(F)F)c1nccc(-c2cnn3ncccc23)n1 | binding | 1 µM | 66% |
| COc1cc(-c2cn(C3CCc4c(F)cccc4N(CC(F)(F)F)C3=O)nn2)ccc1-n1cnc(C)c1 (centres unmarked) | cell-free assay, competition with immobilised ligand | 1 µM | 100% |
| N[C@@H]1CCN(c2nccc(-c3cnn4ncccc34)n2)C1 | binding | 1 µM | 52% |
| c1cncc(-c2cccc(Nc3nccc(NC4CCCCC4)n3)c2)c1 | binding, competition with immobilised ligand | 10 µM | 72% |
| Cc1cnn2ncc(-c3ccnc(N(C)C)n3)c2c1 | binding | 1 µM | 86% |
| C=CC(=O)N1CCC(C(=O)NCC(=O)N2CCN(c3nc(-c4cnc(N)nc4C(F)F)nc(N4CCOCC4)n3)CC2)CC1 | binding, competition with immobilised ligand | 1 µM | 75% |
| CC1=C(C#N)[C@@H](c2ccc3[nH]nc(C)c3c2)C(C#N)=C(c2ccc(Cl)cc2)N1 | cell-free assay, competition with immobilised ligand | 1 µM | 100% |
| O=C(c1ccc(Nc2nccc(-c3cc4ccccc4s3)n2)cc1)N1CCC(N2CCCC2)CC1 | binding, competition with immobilised ligand | 1 µM | 23% |
| C[C@@H]1CCN(c2nccc(-c3cnn4ncccc34)n2)C1 | binding | 1 µM | 89% |
| Cc1cc(-n2nc(Cc3cc(F)cc(C(F)(F)F)c3)nc2C)ccc1C(N)=O | cell-free assay, competition with immobilised ligand | 1 µM | 100% |
| O=C(NCCCN1CCOCC1)c1ccc(Nc2ncc(Cl)c(-c3ccc(Cl)s3)n2)cc1 | binding, competition with immobilised ligand | 1 µM | 4% |
| CC(=O)c1c(NS(C)(=O)=O)c2cc(-c3ccc(Cl)cc3)c(-c3ccc(Cl)cc3Cl)nc2n(C)c1=O | cell-free assay, competition with immobilised ligand | 1 µM | 92% |
| Cc1cnc(Nc2ccc(C(=O)N3CCC(N4CCCC4)CC3)cc2)nc1-c1cc2ccccc2s1 | binding, competition with immobilised ligand | 1 µM | 0.5% |
| CN(C)c1ncc(F)c(-c2cnn3ncccc23)n1 | binding | 1 µM | 100% |
